The nature of assay [1]: inhibitors of TNFa-induced NFkB p65 translocation, primary screen, imaging, HUVEC, MLSMR starter and 10KST1 sets (AID 438;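 active means inhibition above 20% together with a positive visual image hit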;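 further: compound added about 3h40 before a 20 min TNFalpha stimulation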;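 on inhibition: signal is the nuclear over cytoplasmic p65 intensity ratio per well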). As to conditions: HUVEC TNFa-induced p65 nuclear translocation; cell count: measured here: nuclei count (cytotoxicity indicator), at 2.08 µM; inhibition: at 2 µM, stronger effect = higher value, 0% TNFa-plus-vehicle, 100% no-TNFa wells.
Assay [2] in a line: reduction of polyQ htt aggregates in cells – imaging, exon1htt(103Q)mCFP cells, high-content imaging, primary screen (AID 483;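 active means visual image review flags a hit and inhibition of aggregation exceeds 20%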;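 further: compound exposure lasted 3 days before fixation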;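 on nuclei count: percent of the per-plate median nuclei count of sample wells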). As to conditions: exon1htt(103Q)mCFP cell line, aggregate imaging, at 2 µM; inhibition of aggregation: stronger effect = higher value; nuclei count: measured here: cell count, toxicity.
Assay [3] can be described thus: endothelial E-selectin expression blockers – imaging, HUVEC, immunofluorescence, MLSMR starter and 10KST1 sets, primary screen (AID 487).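 On inhibition: signal is fraction of cell area covered by stained E-selectin grains.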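 On nuclei count: 100% = median nuclei count of all wells on the same plate.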 As to conditions: HUVEC TNFalpha-induced E-selectin immunofluorescence imaging, at 2 µM; inhibition: stronger effect = higher value; nuclei count: measured here: cell number, toxicity.
In assay [4] the target is Voltage-gated potassium channel subunit beta-2 (Rattus norvegicus) (UniProt P62483). Nature of the assay: inhibitors of rat Kvbeta2 reductase activity – biochemical, NADPH fluorescence, primary screen (AID 622;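 active means fluorescence slope higher than the sample average by over 3 SD, cut at about -0.22 in these data, passing the limit was not always enough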;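 further: slope of raw intensity against log time taken from 70 to 1610 s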). As to conditions: recombinant KvBeta, 4-cyanobenzaldehyde reduction, at 10 µM, stronger effect = higher value.
For assay [5] the target is unchanged. Put plainly: enhancers of rat Kvbeta2 NADPH turnover – biochemical, NADPH fluorescence, primary screen (AID 623;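 active means NADPH fluorescence slope more negative than the mean of all samples by about 3 SD, 99.7% confidence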;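 further: fluorescence intensity change per second fitted from 20 to 320 s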). Particulars: Recombinant KvBeta, NADPH fluorescence decrease slope, 10 min; at 10 µM; stronger effect = lower value.
Assay [6] concerns the target Muscarinic acetylcholine receptor M4 (Homo sapiens) (UniProt P08173). Nature of the assay: M4-linked GIRK flux change, two-sided – cell-based, HEK293 M4/GIRK, thallium flux, BTC-AM, M4 allosteric agonist project, primary screen (AID 625;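 active means fluorescence slope after compound addition differing from the mean of all tested samples at 99.7% confidence, mostly higher but some lower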;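 further: thallium influx through GIRK channels coupled to M4 in HEK293 cells with BTC-AM dye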). Particulars: at 10 µM, actives lie on both sides. An outline of the steps:
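Material: HEK293 cells with M4 receptor and GIRK channels; Times: cells overnight at 37 °C, BTC-AM loading 1 h, reads 2 min total; Technique: kinetic BTC-AM fluorescence sampled at 1 Hz, 10 s pre-addition baseline; Read-out basis: slope over 15–24 s of trace normalized to starting intensity; Controls: carbachol positive, DMSO negative.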

A short description of assay [7]: blockers of RIG-like receptor reporter activation – cell-based, Sendai virus stimulus, luciferase, 10K MLSCN set, TLR/RLR signaling modifier project, primary screen (AID 602276;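 active means inhibition at or above 50% at 10 µM; inactive means inhibition below 50%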;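 further: firefly luciferase from ISG56 promoter only with Renilla not read in this screen; 0% = Sendai virus plus DMSO and 100% = medium plus DMSO without virus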). As to conditions: HEK293 RL24 IRF3 luciferase reporter, at 10 µM, stronger effect = higher value.
The nature of assay [8]: TLR3 IRF3 reporter activation blockers – cell-based, poly I:C stimulus, luciferase, 10K MLSCN set, primary screen (AID 602277;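 active means inhibition of the reporter signal at or above 50%; inactive means inhibition below 50%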). Particulars: HEK293-TLR3 RL24 IRF3 luciferase reporter, at 10 µM, stronger effect = higher value.

SMILES strings stand for the structures. The source made the active and inactive calls.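 How the source made its calls, unless noted: active means visually confirmed hit in the image check and inhibition above 20%; inconclusive means visually confirmed hit but inhibition not above 20%; inactive means no visual hit in the image check.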

Voltage-gated potassium channel subunit beta-2 (Rattus norvegicus), sequence (P62483 whole entry, looked up): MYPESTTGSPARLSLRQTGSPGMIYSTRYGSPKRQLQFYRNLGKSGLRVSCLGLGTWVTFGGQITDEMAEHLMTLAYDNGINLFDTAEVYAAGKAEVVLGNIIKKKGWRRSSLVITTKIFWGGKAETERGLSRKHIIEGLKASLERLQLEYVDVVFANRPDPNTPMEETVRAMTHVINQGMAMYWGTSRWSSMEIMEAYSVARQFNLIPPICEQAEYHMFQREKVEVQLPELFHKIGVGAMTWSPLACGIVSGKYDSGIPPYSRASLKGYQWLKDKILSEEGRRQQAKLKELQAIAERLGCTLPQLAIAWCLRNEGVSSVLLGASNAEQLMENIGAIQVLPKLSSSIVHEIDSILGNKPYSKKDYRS
Muscarinic acetylcholine receptor M4 (Homo sapiens), sequence (P08173 whole entry, looked up): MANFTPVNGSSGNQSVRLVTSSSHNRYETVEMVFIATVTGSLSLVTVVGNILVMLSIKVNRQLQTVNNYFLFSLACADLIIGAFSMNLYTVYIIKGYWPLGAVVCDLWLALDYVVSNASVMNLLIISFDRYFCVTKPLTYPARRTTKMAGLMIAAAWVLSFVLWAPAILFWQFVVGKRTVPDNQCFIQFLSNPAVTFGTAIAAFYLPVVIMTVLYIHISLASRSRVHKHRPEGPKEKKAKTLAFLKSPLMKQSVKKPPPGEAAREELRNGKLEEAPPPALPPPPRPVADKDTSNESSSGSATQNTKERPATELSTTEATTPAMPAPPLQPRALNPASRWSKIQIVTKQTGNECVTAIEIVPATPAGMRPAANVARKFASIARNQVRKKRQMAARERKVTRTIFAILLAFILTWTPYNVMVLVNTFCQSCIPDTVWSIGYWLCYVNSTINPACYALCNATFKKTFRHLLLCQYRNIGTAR

For the compound `CCn1c(SCC(=O)c2ccc3c(c2)OCCO3)nnc1-c1ccco1`, in assay [1], the cell count amounted to 571. Also, the inhibition in assay [1] was -38.8% (inactive); in assay [3] it was -52.3% (inactive); in assay [7] it was 11.1% (inactive); in assay [8] it was 0.911% (inactive). Moreover, the inhibition of aggregation in assay [2] is -1% (inactive). For the same compound, the nuclei count amounted to 115% in assay [2] and 117% in assay [3]. The fluorescence slope was -0.514 (inactive) in assay [4] and 0.00561 (inactive) in assay [6]. The NADPH fluorescence slope in assay [5] was -2.2e-05 (inactive).
`Cc1ccc(O)c(NC(=O)COc2cc(C)ccc2C)c1`: the cell count in assay [1] came to 431. The inhibition is 11.4% (inactive) in assay [1], -71.5% (inactive) in assay [3], -3.99% (inactive) in assay [7] and -13.6% (inactive) in assay [8]. Besides, the inhibition of aggregation in assay [2] is 3% (inactive). Moreover, the figures for the nuclei count in assay [2] and in assay [3] were 106% and 115%, respectively. Further, the fluorescence slope in assay [4] was -0.473 (inactive); in assay [6], 0.00732 (inactive). Also, the NADPH fluorescence slope in assay [5] was 4.1e-05 (inactive).
For the compound `O=C(O)c1c[nH]c2ccc(S(=O)(=O)N3CCN(c4ccc(F)cc4)CC3)cc2c1=O`, in assay [1], the cell count was found to be 423. For the same compound, the inhibition in assay [1] is -1.1% (inactive); in assay [3] it was -183% (inactive); in assay [7], 1.85% (inactive); in assay [8], 0.478% (inactive). The inhibition of aggregation in assay [2] was 20.5% (inactive). Also, the nuclei count was determined as 87.5% in assay [2] and 101% in assay [3]. In addition, the fluorescence slope in assay [4] was -0.566 (inactive); in assay [6], 0.00349 (inactive). Besides, the NADPH fluorescence slope in assay [5] is 2e-06 (inactive).
For the compound `CCn1c(CCNC(=O)c2ccc(OC)c(OC)c2)nc2ccccc21`, in assay [1], the cell count turned out to be 275. Also, the inhibition in assay [1] is -8.5% (inactive); in assay [3] it was 3.1% (inactive); in assay [7] it was 15.9% (inactive); in assay [8], 6.06% (inactive). Besides, the inhibition of aggregation in assay [2] was -14.6% (inactive). Moreover, the nuclei count in assay [2] was determined as 95.7%; in assay [3] it was 88.5%. Also, the fluorescence slope in assay [4] is -0.468 (inactive); in assay [6] it was 0.00543 (inactive). Besides, in assay [5], the NADPH fluorescence slope is -3.6e-05 (inactive).
On to `CCN(CC)c1ccc2c(c1)C(=O)N(C)C2=O`, for which the cell count in assay [1] is 580. The inhibition in assay [1] was -1.9% (inactive); in assay [3] it was -49% (inactive); in assay [7], -6.87% (inactive); in assay [8], -37.5% (inactive). The inhibition of aggregation in assay [2] is -5.6% (inactive). Also, the results for the nuclei count in assay [2] and in assay [3] were 92.2% and 104%, respectively. Besides, the fluorescence slope in assay [4] is -0.417 (inactive); in assay [6], 0.00562 (inactive). Also, the NADPH fluorescence slope in assay [5] is -6.9e-05 (inactive).
Consider `Cn1c(Cc2csc(N)n2)nnc1SCC(=O)NC1CCCCC1`, for which the cell count in assay [1] stood at 662. Further, the inhibition in assay [1] was -3.3% (inactive); in assay [3] it was 16.6% (inactive); in assay [7], 4.63% (inactive); in assay [8], -2.17% (inactive). Besides, the inhibition of aggregation in assay [2] is -15.2% (inactive). Further, the nuclei count in assay [2] amounted to 101%; in assay [3], 91%. Further, the results for the fluorescence slope in assay [4] and in assay [6] were -0.479 (inactive) and 0.00433 (inactive), respectively. The NADPH fluorescence slope in assay [5] is 1.7e-05 (inactive).
As for `COc1nc2ccc(C)cc2cc1-c1noc(-c2cccnc2)n1`, in assay [1], the cell count is 243. Besides, the inhibition in assay [1] was -0.9% (inactive); in assay [3], -71.7% (inactive); in assay [7] it was 6.17% (inactive); in assay [8], -7.44% (inactive). In addition, the inhibition of aggregation in assay [2] is 3.8% (inactive). Also, the nuclei count in assay [2] was found to be 62.9%; in assay [3] it was 109%. In addition, the results for the fluorescence slope in assay [4] and in assay [6] were -0.456 (inactive) and 0.0055 (inactive), respectively. The NADPH fluorescence slope in assay [5] was 3.8e-06 (inactive).
Regarding `COc1ccc2cnn(-c3ccccc3)c(=O)c2c1OC`, the cell count in assay [1] worked out at 342. Further, the inhibition in assay [1] is -1.2% (inactive); in assay [3], 35.5% (inactive); in assay [7], -4.11% (inactive); in assay [8] it was -25.4% (inactive). The inhibition of aggregation in assay [2] is -8.5% (inactive). For the same compound, the nuclei count in assay [2] amounted to 107%; in assay [3] it was 109%. Besides, the fluorescence slope in assay [4] was -0.549 (inactive); in assay [6] it was 0.00377 (inactive). Moreover, the NADPH fluorescence slope in assay [5] is -7.6e-05 (inactive).
Consider `O=C(CN1C(=O)COc2ccccc21)NCCCN1CCN(Cc2ccccc2)CC1`, for which the cell count in assay [1] turned out to be 470. Moreover, the inhibition is -2.6% (inactive) in assay [1], -131% (inactive) in assay [3], -9.51% (inactive) in assay [7] and -8.02% (inactive) in assay [8]. Also, the inhibition of aggregation in assay [2] is 0.5% (inactive). The nuclei count in assay [2] was 91.9%; in assay [3], 232%. Further, the fluorescence slope is -0.581 (inactive) in assay [4] and 0.00512 (inactive) in assay [6]. Further, in assay [5], the NADPH fluorescence slope was -8.3e-06 (inactive).
With `CN(c1ccccc1)S(=O)(=O)c1cc(C(=O)N2CCN(c3ccccn3)CC2)ccc1Cl`, in assay [1], the cell count amounted to 628. Besides, the inhibition in assay [1] is 2.4% (inactive); in assay [3], -52.9% (inactive); in assay [7] it was 15.7% (inactive); in assay [8], 13.1% (inactive). Further, the inhibition of aggregation in assay [2] was -6.5% (inactive). The nuclei count is 134% in assay [2] and 108% in assay [3]. Further, the fluorescence slope in assay [4] was -0.475 (inactive); in assay [6] it was 0.00416 (inactive). Also, the NADPH fluorescence slope in assay [5] was -6e-05 (inactive).
For `COCC(=O)Nc1sc2c(c1C(=O)OC)C(C(=O)OC)CC2` (centres undefined), the cell count in assay [1] was 403. The inhibition is -3.4% (inactive) in assay [1], 9.9% (inactive) in assay [3], -8.7% (inactive) in assay [7] and 0.35% (inactive) in assay [8]. Further, the inhibition of aggregation in assay [2] was -1.9% (inactive). The results for the nuclei count in assay [2] and in assay [3] were 93.9% and 105%, respectively. The fluorescence slope in assay [4] is -0.481 (inactive); in assay [6], 0.00577 (inactive). The NADPH fluorescence slope in assay [5] is 7e-05 (inactive).
Regarding `O=C(Nc1cccc(F)c1)N1CC=C(n2c(=O)[nH]c3ccccc32)CC1`, the cell count in assay [1] came to 312. Besides, the inhibition in assay [1] is 5.7% (inactive); in assay [3], -37.9% (inactive); in assay [7], 15% (inactive); in assay [8] it was 15.5% (inactive). Further, the inhibition of aggregation in assay [2] is 4.5% (inactive). The values for the nuclei count in assay [2] and in assay [3] were 107% and 83.5%, respectively. Moreover, the fluorescence slope was -0.453 (inactive) in assay [4] and 0.00517 (inactive) in assay [6]. For the same compound, the NADPH fluorescence slope in assay [5] is -0.000227 (inactive).
Regarding `Cc1cc(C)c(-c2cc(C(=O)Nc3c(C)n(C)n(-c4ccccc4)c3=O)[nH]n2)c(O)c1`, the cell count in assay [1] is 434. Moreover, the inhibition in assay [1] was 1.8% (inactive); in assay [3] it was -51.7% (inactive); in assay [7], 8.55% (inactive); in assay [8] it was 101% (active). For the same compound, the inhibition of aggregation in assay [2] is -1.8% (inactive). Moreover, the figures for the nuclei count in assay [2] and in assay [3] were 111% and 105%, respectively. The fluorescence slope is -0.585 (inactive) in assay [4] and 0.00571 (inactive) in assay [6]. Also, in assay [5], the NADPH fluorescence slope is 3.8e-05 (inactive).
`CC1=CC=CC2=NC(=O)CC(C)(C(=O)N(CC(=O)NC(C)C)C3CCCC3)N12` (centres undefined): in assay [1], the cell count was 668. For the same compound, the inhibition is -4.9% (inactive) in assay [1], 71.9% (active) in assay [3], 4.96% (inactive) in assay [7] and 6.2% (inactive) in assay [8]. Further, the inhibition of aggregation in assay [2] is -31.9% (inactive). In addition, the nuclei count in assay [2] was 107%; in assay [3], 102%. Besides, the fluorescence slope was -0.405 (inactive) in assay [4] and 0.00619 (inactive) in assay [6]. The NADPH fluorescence slope in assay [5] was 6.3e-05 (inactive).

The record behind these values is PubChem BioAssay.
